The values below come from ChEMBL document CHEMBL4699617, “Rational Design of Right-Handed Heterogeneous Peptidomimetics as Inhibitors of Protein-Protein Interactions” (J Med Chem, 2020).

Each structure is given as a SMILES string. The source made the active and inactive calls. The rule behind the calls is not given here.

Assay [1] addresses T1, E3 ubiquitin-protein ligase Mdm2 (Homo sapiens, UniProt Q00987). Kind of assay: Inhibition of MDM2 in human U2OS cells assessed as increase in p53 expression at 30 uM incubated for 16 hrs by Western blot analysis. The format is cell-based. The method in brief:
(§1)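 U2OS osteosarcoma cells carrying endogenous wild-type p53, treated at 30 μM for 16 h. Cells lysed in Tris-HCl pH 8.0/150 mM NaCl/0.5% NP-40 with PMSF and protease inhibitors, spun 14,000g, 10 min, 4 °C. Supernatant boiled in Laemmli buffer, run on SDS-PAGE and immunoblotted for p53 pathway markers.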
Target sequence in this assay (Q00987 whole entry, looked up): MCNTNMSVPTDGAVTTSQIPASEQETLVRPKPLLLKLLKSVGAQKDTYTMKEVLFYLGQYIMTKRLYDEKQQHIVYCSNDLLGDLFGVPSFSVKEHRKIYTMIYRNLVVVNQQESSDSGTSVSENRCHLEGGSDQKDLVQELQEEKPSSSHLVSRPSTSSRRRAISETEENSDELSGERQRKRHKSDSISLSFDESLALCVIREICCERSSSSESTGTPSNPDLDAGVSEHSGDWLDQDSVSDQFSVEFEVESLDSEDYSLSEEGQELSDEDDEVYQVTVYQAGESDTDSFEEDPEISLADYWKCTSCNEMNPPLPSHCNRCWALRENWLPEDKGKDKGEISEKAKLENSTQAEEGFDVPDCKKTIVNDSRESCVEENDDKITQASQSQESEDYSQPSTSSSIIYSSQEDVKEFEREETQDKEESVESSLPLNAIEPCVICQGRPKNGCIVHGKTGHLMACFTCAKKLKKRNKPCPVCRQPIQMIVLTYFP

In assay [2] the target is T1, E3 ubiquitin-protein ligase Mdm2. Kind of assay: Inhibition of MDM2 in human U2OS cells assessed as increase in MDM2 expression at 30 uM incubated for 16 hrs by Western blot analysis. The format is cell-based. In outline:
as §1
Target sequence in this assay (Q00987 whole entry, looked up): as above

The target is the same in assay [3]. Kind of assay: Inhibition of MDM2 in human U2OS cells assessed as increase in p21 expression at 30 uM incubated for 16 hrs by Western blot analysis. The format is cell-based. In outline: as §1
Target sequence in this assay (Q00987 whole entry, looked up): as above
Assay [4] shares this target. As to the kind of experiment: Binding affinity to human recombinant MDM2 (1 to 150 residue) expressed in Escherichia coli using presence of FITC-labelled compound by fluorescence polarization assay.
Target sequence in this assay (Q00987 whole entry): as the sequence (Q00987 whole entry, looked up) above

In the case of `CC(C)C[C@H](NC(=O)CN(C[C@@H]1CCCCNC(=O)CC[C@H](NC(=O)CN(C[C@H](Cc2ccccc2)NC(=O)[C@@H](NC(=O)CCc2ccccc2)[C@@H](C)O)S(C)(=O)=O)C(=O)N[C@@H](Cc2ccc(O)cc2)CN(S(=O)(=O)c2ccc3ccccc3c2)CC(=O)N[C@@H](C)C(=O)N1)S(=O)(=O)CC(C)C)C(=O)N[C@@H](CO)CN(CC(=O)N[C@@H](C)C(N)=O)S(C)(=O)=O`, in assay [1], the “p53 expression increase (activity call)” value was “Active”. For the same compound, in assay [2], the “Increase in MDM2 expression (active/inactive)” value (“Increase … (active/inactive)” for short) is “Active”. Further, the “p21 expression increase (active/inactive call)” value in assay [3] is “Active”. In assay [4], the IC50 came to 9.4 µM.
With `CC(=O)N[C@H](C(=O)N[C@@H](Cc1c[nH]c2ccccc12)CN(CC(=O)N[C@H]1CCC(=O)NCCCC[C@@H](CN(CC(=O)N[C@@H](CC(C)C)C(=O)N[C@@H](CO)CN(CC(=O)N[C@@H](C)C(N)=O)S(C)(=O)=O)S(=O)(=O)CC(C)C)NC(=O)[C@H](C)NC(=O)CN(S(=O)(=O)c2ccc3ccccc3c2)C[C@H](Cc2ccc(O)cc2)NC1=O)S(C)(=O)=O)[C@@H](C)O`, the “p53 expression increase (activity call)” value in assay [1] is “Active”. Moreover, the “Increase … (active/inactive)” value in assay [2] was “Active”. For the same compound, the “p21 expression increase (active/inactive call)” value in assay [3] was “Active”.
For the compound `CC(=O)N[C@H](C(=O)N[C@@H](Cc1ccccc1)CN(CC(=O)N[C@H]1CCC(=O)NCCCC[C@@H](CN(CC(=O)N[C@@H](CC(C)C)C(=O)N[C@@H](CO)CN(CC(=O)N[C@@H](C)C(N)=O)S(C)(=O)=O)S(=O)(=O)CC(C)C)NC(=O)[C@H](C)NC(=O)CN(S(=O)(=O)c2ccc3ccccc3c2)C[C@H](Cc2ccc(O)cc2)NC1=O)S(C)(=O)=O)[C@@H](C)O`, in assay [1], the “p53 expression increase (activity call)” value is “Active”. Also, the “Increase … (active/inactive)” value in assay [2] is “Active”. The “p21 expression increase (active/inactive call)” value in assay [3] is “Active”. Further, the IC50 in assay [4] was found to be 11.7 µM.
Regarding `CC(=O)N[C@H](C(=O)N[C@@H](Cc1ccccc1)CN(CC(=O)N[C@H]1CCC(=O)NCCCC[C@@H](CN(CC(=O)N[C@@H](CC(C)C)C(=O)N[C@@H](CO)CN(CC(=O)N[C@@H](C)C(N)=O)S(C)(=O)=O)S(C)(=O)=O)NC(=O)[C@H](C)NC(=O)CN(S(=O)(=O)c2ccc3ccccc3c2)C[C@H](Cc2ccc(O)cc2)NC1=O)S(C)(=O)=O)[C@@H](C)O`, the “p53 expression increase (activity call)” value in assay [1] is “Active”. Also, the “Increase … (active/inactive)” value in assay [2] is “Active”. Also, the “p21 expression increase (active/inactive call)” value in assay [3] is “Active”. Besides, the IC50 in assay [4] was 9 µM.
